Assay [1] concerns Candida albicans. Kind of assay: Antifungal activity against Candida albicans by MTT assay. The assay is classed as functional, organism-based. In short, it runs like this:
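Tested against Candida albicans strain ATCC 90028 with a modified colorimetric method that uses tetrazolium salt (MTT) reduction as the read-out.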
For orientation: Formazan colour is commonly taken as a measure of viable cells.

Assay [2] deals with KB. The assay can be described thus: Cytotoxicity against human KB cells by MTT assay. It counts as functional, cell-based.
The subject of assay [3] is BC1. The assay can be described thus: (§1) Cytotoxicity against human BC1 cells by MTT assay. It counts as functional, cell-based.
Assay [4] has as its system Mycobacterium tuberculosis. The assay can be described thus: Antimicrobial activity against Mycobacterium tuberculosis H37Ra by Microplate Alamar blue assay. It counts as functional. The method in brief: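 Whole-cell growth inhibition of M. tuberculosis H37Ra read by Microplate Alamar Blue Assay; value reported as minimum inhibitory concentration; isoniazid and kanamycin sulfate as reference drugs.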

The test system of assay [5] is Plasmodium falciparum. Kind of assay: Antimalarial activity after 42 hrs against Plasmodium falciparum K1. Conditions: K1, 42 h.
The nature of assay [6]: as §1. The assay is classed as functional, cell-based.

Each structure is given as a SMILES string. Converted amounts (≈) assume the structure as drawn. The source made the active and inactive calls. The calls are words filed in the database; no cut-off is given here.

With `CC(=O)C[C@]1(O)C(=O)c2c(O)cc(CO)cc2O[C@@]1(C)[C@@H]1CCC(=O)O1`, the outcome in assay [1], in assay [2], in assay [3] and in assay [4] was inactive.
Consider `C[C@]1([C@@H]2CCC(=O)O2)CC(=O)c2c(O)cc(CO)cc2O1`, for which the outcome in assay [1], in assay [2], in assay [3] and in assay [4] was inactive.
`Cc1cc(O)c2c(=O)c(O)c(C)oc2c1`: the result in assay [1], in assay [2], in assay [3] and in assay [4] was inactive.
In the case of `C[C@H]1[C@@H](O)O[C@@H]2O[C@@]3(C)CC[C@H]4[C@H](C)CC[C@@H]1[C@@]24OO3` [ARTENIMOL], inhibition in assay [5] was half-maximal at 3.7 nM (IC50). This lies in the single-digit nanomolar range.
As for `Cc1c2ccncc2c(C)c2c1[nH]c1ccccc12` [ELLIPTECINE], the IC50 (as a rule, the concentration that inhibits the measured activity by half) came out at 0.24 µg/mL (≈ 0.974 µM) in assay [2] and 0.22 µg/mL (≈ 0.893 µM) in assay [6].
In the case of `NNC(=O)c1ccncc1` [ISONIAZID], the MIC (in general, the least concentration at which growth counts as inhibited) in assay [4] amounted to 0.05 µg/mL (≈ 0.365 µM).
In assay [4], `NC[C@H]1O[C@H](O[C@H]2[C@H](O)[C@@H](O[C@H]3O[C@H](CO)[C@@H](O)[C@H](N)[C@H]3O)[C@H](N)C[C@@H]2N)[C@H](O)[C@@H](O)[C@@H]1O.O=S(=O)(O)O` [KANAMYCIN SULFATE] returned an MIC of 2.5 µg/mL. Compared with the last compound, the MIC is about 50-fold higher.
Regarding `Cc1oc2cc(CO)cc(O)c2c(=O)c1O` [LACHNONE B], the outcome in assay [1], in assay [2] and in assay [3] was inactive. The MIC in assay [4] came to 200 µg/mL (≈ 900 µM).
In the case of `C[C@@]1([C@@H]2CCC(=O)O2)Oc2cc(CO)cc(O)c2C(=O)[C@H]1O` [LACHNONE D], the result in assay [1], in assay [2] and in assay [3] was inactive. This compound also showed an MIC in assay [4] of 200 µg/mL (≈ 649 µM).

Values taken from ChEMBL document CHEMBL1157979, “Chromone derivatives from the filamentous fungus Lachnum sp. BCC 2424” (J Nat Prod, 2006).
